Test results as given in ChEMBL document CHEMBL1926574, “Synthesis and biological evaluation of a new series of 1,2,4-triazolo[1,5-a]-1,3,5-triazines as human A(2A) adenosine receptor antagonists with improved water solubility” (J Med Chem, 2011).

Key:
[1] = molecular target: T1, Adenosine receptor A3 (Homo sapiens) (UniProt P0DMS8); assay: Displacement of [I125]I-AB-MECA from human adenosine A3 receptor expressed in CHO cells at 10 uM by scintillation counting; assay type: cell-based
T1 sequence (whole entry): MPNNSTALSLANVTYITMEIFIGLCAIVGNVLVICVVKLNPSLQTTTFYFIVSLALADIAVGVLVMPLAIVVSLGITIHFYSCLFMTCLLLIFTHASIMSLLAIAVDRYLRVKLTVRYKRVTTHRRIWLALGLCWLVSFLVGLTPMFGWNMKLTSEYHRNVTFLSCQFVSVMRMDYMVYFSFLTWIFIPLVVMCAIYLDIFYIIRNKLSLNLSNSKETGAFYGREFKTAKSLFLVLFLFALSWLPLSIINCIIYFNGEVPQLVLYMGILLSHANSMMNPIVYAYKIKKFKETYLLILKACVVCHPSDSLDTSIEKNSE

Adenosine receptor A1 = molecular target: T2, Adenosine receptor A1 (Homo sapiens, UniProt P30542); assay: Displacement of [3H]DPCPX from human adenosine A1 receptor expressed in HEK293 cells by scintillation counting; assay type: cell-based
T2 sequence (P30542 whole entry): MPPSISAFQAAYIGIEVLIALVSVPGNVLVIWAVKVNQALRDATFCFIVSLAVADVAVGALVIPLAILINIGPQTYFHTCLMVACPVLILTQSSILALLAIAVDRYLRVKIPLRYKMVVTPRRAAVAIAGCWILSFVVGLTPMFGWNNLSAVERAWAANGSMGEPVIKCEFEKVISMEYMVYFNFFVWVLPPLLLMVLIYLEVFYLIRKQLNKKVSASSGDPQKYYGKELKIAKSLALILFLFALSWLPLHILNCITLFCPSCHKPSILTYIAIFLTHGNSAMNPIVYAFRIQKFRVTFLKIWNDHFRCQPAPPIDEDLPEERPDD

Adenosine receptor A2b = molecular target: T3, Adenosine receptor A2b (Homo sapiens, UniProt P29275); assay: Antagonist activity at human recombinant adenosine A2B receptor expressed in CHO cells assessed as inhibition of NECA-stimulated adenylyl cyclase activity; assay type: functional, cell-based
T3 sequence (P29275 whole entry): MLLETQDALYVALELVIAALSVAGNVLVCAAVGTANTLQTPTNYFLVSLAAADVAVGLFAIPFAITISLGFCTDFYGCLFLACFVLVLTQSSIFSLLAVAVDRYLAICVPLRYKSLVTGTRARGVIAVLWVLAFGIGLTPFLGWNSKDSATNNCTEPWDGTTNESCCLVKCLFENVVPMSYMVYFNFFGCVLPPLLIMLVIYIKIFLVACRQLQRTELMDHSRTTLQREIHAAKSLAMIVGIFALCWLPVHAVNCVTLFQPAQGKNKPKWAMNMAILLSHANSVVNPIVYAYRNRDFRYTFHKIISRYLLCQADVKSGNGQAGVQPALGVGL
Procedure, shortened: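 Membranes from CHO cells stably expressing the hA2B receptor were incubated 20 min with about 150,000 cpm [α-32P]ATP, without EGTA and NaCl. The read-out was antagonist concentration-dependent inhibition of NECA-stimulated adenylyl cyclase. IC50 was calculated with the Hill equation.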

Adenosine receptor A2a = Adenosine receptor A2a (Homo sapiens, UniProt P29274); assay: Displacement of [3H]ZM241385 from human adenosine A2A receptor expressed in HEK293 cells by scintillation counting; assay type: cell-based
Homo sapiens [2] = species on record: Homo sapiens; assay: Selectivity ratio of Ki for human adenosine A1 receptor to Ki for human adenosine A2A receptor
Homo sapiens [3] = species on record: Homo sapiens; assay: Selectivity ratio of Ki for human adenosine A3 receptor to Ki for human adenosine A2A receptor
[4] = molecular target: T4, Adenosine receptor A1 (Homo sapiens) (UniProt P30542); assay: Displacement of [3H]DPCPX from human adenosine A1 receptor expressed in HEK293 cells at 10 uM by scintillation counting; assay type: cell-based
T4 sequence (whole entry): T2 sequence (P30542 whole entry)

[5] = molecular target: T1, Adenosine receptor A3 (Homo sapiens); assay: Antagonist activity at human adenosine A3 receptor; assay type: functional
[6] = molecular target: T4, Adenosine receptor A1 (Homo sapiens); assay: Antagonist activity at human adenosine A1 receptor; assay type: functional
[7] = molecular target: T5, Adenosine receptor A2b (Homo sapiens) (UniProt P29275); assay: Antagonist activity at human adenosine A2B receptor; assay type: functional
T5 sequence (whole entry): T3 sequence (P29275 whole entry)

[8] = molecular target: T6, Adenosine receptor A1 (Rattus norvegicus) (UniProt P25099); assay: Antagonist activity at rat adenosine A1 receptor; assay type: functional
T6 sequence (whole entry): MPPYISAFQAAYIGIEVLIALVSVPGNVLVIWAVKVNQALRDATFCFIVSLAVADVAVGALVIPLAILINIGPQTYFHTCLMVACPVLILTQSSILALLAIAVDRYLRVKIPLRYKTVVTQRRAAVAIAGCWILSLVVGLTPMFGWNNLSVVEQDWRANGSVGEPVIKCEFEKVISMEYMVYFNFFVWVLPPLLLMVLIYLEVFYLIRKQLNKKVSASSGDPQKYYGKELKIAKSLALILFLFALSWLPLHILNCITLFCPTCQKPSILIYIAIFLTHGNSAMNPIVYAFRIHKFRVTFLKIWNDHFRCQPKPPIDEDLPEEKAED

Adenosine receptor A2a, sequence (P29274 whole entry): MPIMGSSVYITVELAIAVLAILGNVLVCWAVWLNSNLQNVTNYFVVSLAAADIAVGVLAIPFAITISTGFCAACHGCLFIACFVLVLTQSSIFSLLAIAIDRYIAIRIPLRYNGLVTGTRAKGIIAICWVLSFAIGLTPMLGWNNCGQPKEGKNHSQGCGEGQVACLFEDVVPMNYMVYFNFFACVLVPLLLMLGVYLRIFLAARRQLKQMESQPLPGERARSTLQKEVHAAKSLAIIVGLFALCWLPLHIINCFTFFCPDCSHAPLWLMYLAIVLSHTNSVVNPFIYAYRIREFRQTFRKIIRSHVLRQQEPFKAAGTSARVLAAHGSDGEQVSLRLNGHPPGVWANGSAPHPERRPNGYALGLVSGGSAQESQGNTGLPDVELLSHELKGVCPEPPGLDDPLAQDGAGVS

Q: Which results are given for `Nc1nc(O)nc2nc(-c3ccco3)nn12`?
A: Activity [1]: 43.9%; Ki (Adenosine receptor A1): 3110 nM; IC50 (Adenosine receptor A2b): > 10000 nM; Ki (Adenosine receptor A2a): 201 nM; Ratio Ki (Homo sapiens [2]): 15.5; Ratio Ki (Homo sapiens [3]): 50

Q: Which results are given for `Nc1nc(NC(=O)c2ccccc2)n2nc(-c3ccco3)nc2n1`?
A: Activity [1]: 67.2%; Ki (Adenosine receptor A1): 1800 nM; IC50 (Adenosine receptor A2b): 7060 nM; Ki (Adenosine receptor A2a): 44.1 nM; Ratio Ki (Homo sapiens [2]): 40

Q: What does the source list for `Nc1nc(N2CCN(Cc3ccc(Br)cc3)CC2)nc2nc(-c3ccco3)nn12`?
A: Activity [1]: 49.8%; Ki (Adenosine receptor A1): 86.7 nM; IC50 (Adenosine receptor A2b): > 10000 nM; Ki (Adenosine receptor A2a): 27.3 nM; Ratio Ki (Homo sapiens [2]): 3.2; Ratio Ki (Homo sapiens [3]): 300

Q: Which results are given for `Nc1nc(N2CCN(C(=O)c3cccc4ccccc34)CC2)nc2nc(-c3ccco3)nn12`?
A: Activity [1]: 31.1%; IC50 (Adenosine receptor A2b): > 100000 nM; Ki (Adenosine receptor A2a): 7680 nM; Activity [4]: 4.9%

Q: With `CC(C)(C)CC(=O)N1CCN(c2nc(N)n3nc(-c4ccco4)nc3n2)CC1` as the compound, how does the Activity [1] read?
A: 41.9%

Q: And the IC50 (Adenosine receptor A2b)?
A: > 100000 nM

Q: And the Ki (Adenosine receptor A2a)?
A: 11.1 nM

Q: What about the Ratio Ki (Homo sapiens [2]) of the same compound?
A: 900

Q: What about the Ratio Ki (Homo sapiens [3]) of the same compound?
A: > 900

Q: What about the Activity [4] of the same compound?
A: 53.1%

Q: For `CC(C)(C)OC(=O)NCCOCCOCCNc1nc(N)n2nc(-c3ccco3)nc2n1`, which Activity [1] is on record?
A: 74%

Q: And the Ki (Adenosine receptor A1)?
A: 1580 nM

Q: And the IC50 (Adenosine receptor A2b)?
A: > 10000 nM

Q: What about the Ki (Adenosine receptor A2a) of the same compound?
A: 17.8 nM

Q: What about the Ratio Ki (Homo sapiens [2]) of the same compound?
A: 89

Q: Which results are given for `CCCCC(=O)N1CCN(c2nc(N)n3nc(-c4ccco4)nc3n2)CC1`?
A: Activity [1]: 56.2%; IC50 (Adenosine receptor A2b): > 100000 nM; Ki (Adenosine receptor A2a): 124 nM; Activity [4]: 10.8%

Q: How did the Antagonist potency [5] turn out when `Cn1cc2c(nc(NC(=O)Cc3ccccc3)n3nc(-c4ccccc4)nc23)n1` was run?
A: 0.108 nM

Q: What about the INH [6] of the same compound?
A: 562 nM

Q: What about the Antagonist potency (inhibitory concentration) [7] of the same compound?
A: > 10000 nM

Q: For `CC(C)(C)OC(=O)NCCCNc1nc(N)n2nc(-c3ccco3)nc2n1`, which Activity [1] is on record?
A: 77.3%

Q: What about the Ki (Adenosine receptor A1) of the same compound?
A: 344 nM

Q: And the IC50 (Adenosine receptor A2b)?
A: 20600 nM

Q: What about the Ki (Adenosine receptor A2a) of the same compound?
A: 38.6 nM

Q: What about the Ratio Ki (Homo sapiens [2]) of the same compound?
A: 9

Q: `CC(C)(C)OC(=O)NCC1CCC(CNc2nc(N)n3nc(-c4ccco4)nc3n2)CC1` (stereo unspecified) was tested. Which Activity [1] did it give?
A: 75.5%

Q: And the Ki (Adenosine receptor A1)?
A: 3890 nM

Q: And the IC50 (Adenosine receptor A2b)?
A: 7140 nM

Q: What about the Ki (Adenosine receptor A2a) of the same compound?
A: 69.7 nM

Q: What about the Ratio Ki (Homo sapiens [2]) of the same compound?
A: 56

Q: Which results are given for `Nc1nc(N2CCCC2)nc2nc(-c3ccco3)nn12`?
A: Activity [1]: 75%; Ki (Adenosine receptor A1): 1940 nM; IC50 (Adenosine receptor A2b): > 30000 nM; Ki (Adenosine receptor A2a): 59.1 nM; Ratio Ki (Homo sapiens [2]): 33

Q: What does the source list for `NCCCNc1nc(N)n2nc(-c3ccco3)nc2n1`?
A: Activity [1]: 40.5%; IC50 (Adenosine receptor A2b): > 30000 nM; Ki (Adenosine receptor A2a): 270 nM; Activity [4]: 44.3%

Q: For `CSc1nc(NC(=O)C(c2ccccc2)c2ccccc2)n2nc(-c3ccco3)nc2n1`, which Antagonist potency [5] is on record?
A: 170 nM

Q: And the INH [8]?
A: 557 nM

Q: What about the Antagonist potency (inhibitory concentration) [7] of the same compound?
A: > 100000 nM

Q: With `Nc1nc(N2CCN3C[C@@H](COc4cccc(F)c4)CC[C@H]3C2)nc2nc(-c3ccco3)nn12` as the compound, how does the INH [8] read?
A: 3300 nM

Q: `NCCCCCNc1nc(N)n2nc(-c3ccco3)nc2n1` was tested. Which Activity [1] did it give?
A: 49.9%

Q: And the Ki (Adenosine receptor A1)?
A: 2950 nM

Q: What about the IC50 (Adenosine receptor A2b) of the same compound?
A: > 10000 nM

Q: And the Ki (Adenosine receptor A2a)?
A: 90.1 nM

Q: What about the Ratio Ki (Homo sapiens [2]) of the same compound?
A: 33

Q: How did the Activity [1] turn out when `Nc1nc(N)n2nc(-c3ccco3)nc2n1` was run?
A: 36.4%

Q: What about the Ki (Adenosine receptor A1) of the same compound?
A: 1410 nM

Q: And the IC50 (Adenosine receptor A2b)?
A: 11100 nM

Q: What about the Ki (Adenosine receptor A2a) of the same compound?
A: 160 nM

Q: What about the Ratio Ki (Homo sapiens [2]) of the same compound?
A: 9

Q: Which Activity [1] does the source give for `CC(C)(C)C(=O)N1CCN(c2nc(N)n3nc(-c4ccco4)nc3n2)CC1` here?
A: 32.3%

Q: And the IC50 (Adenosine receptor A2b)?
A: > 100000 nM

Q: And the Ki (Adenosine receptor A2a)?
A: 58.4 nM

Q: And the Activity [4]?
A: 38.7%

Q: `Nc1nc(N2CCN(C(=O)C(c3ccccc3)c3ccccc3)CC2)nc2nc(-c3ccco3)nn12` was tested. Which Activity [1] did it give?
A: 40.6%

Q: What about the Ki (Adenosine receptor A1) of the same compound?
A: 7470 nM

Q: What about the IC50 (Adenosine receptor A2b) of the same compound?
A: > 100000 nM

Q: And the Ki (Adenosine receptor A2a)?
A: 92.9 nM

Q: What about the Ratio Ki (Homo sapiens [2]) of the same compound?
A: 80

Q: What does the source list for `Nc1nc(N2CCN(C(=O)c3ccc([N+](=O)[O-])cc3)CC2)nc2nc(-c3ccco3)nn12`?
A: Activity [1]: 50.9%; IC50 (Adenosine receptor A2b): > 100000 nM; Ki (Adenosine receptor A2a): 212 nM; Ratio Ki (Homo sapiens [3]): 40; Activity [4]: 35.5%
